Screening data deposited in PubChem by Broad Institute.
Compounds with a hit are over-represented: about 5.8% of the library has one in this group of screens.
GASC1 inh = inhibitors of GASC-1 (KDM4C) histone demethylase, primary screen, biochemical, single concentration HTS. Lysine-specific demethylase 4C (Homo sapiens), Q9H3R0. GST-KDM4C 2-372, H3K9me3 peptide, LANCE TR-FRET. inhibition, % at 12.5 µM. actives 0.15% (n = 96,000);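 active means mean replicate inhibition above about 25%, with at least 55% of replicates also reaching it, limit read from the data, passing the limit was not always enough; inconclusive means only one of those two conditions met; inactive means neither condition met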
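System: N-terminal GST-fused human GASC-1 (KDM4C) fragment, residues 2-372; amount: enzyme final amount 10 nM; incubation: reaction 30 min RT, detection step 1 h RT; medium: HEPES buffer, pH 7.5, plus ascorbate; technique: LANCE TR-FRET, Eu antibody, ULight-streptavidin, EDTA, ex 340 nm, em 618/671 nm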
IDH1 R132H inh = inhibitors of IDH1 R132H reductase, primary screen, biochemical, plate reader, single point; inhibition, % at 10 µM; Isocitrate dehydrogenase [NADP] cytoplasmic (Homo sapiens), O75874; diaphorase/resazurin fluorescence, 60 min; actives 0.18% (n = 70,000); AID 624101, 2012; in the data active means inhibition above about 34%; inconclusive means no clear call, values can overlap the other calls; inactive means below about 11%;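 further: 0% = DMSO and 100% = no enzyme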
Target sequence (O75874 whole entry R132H): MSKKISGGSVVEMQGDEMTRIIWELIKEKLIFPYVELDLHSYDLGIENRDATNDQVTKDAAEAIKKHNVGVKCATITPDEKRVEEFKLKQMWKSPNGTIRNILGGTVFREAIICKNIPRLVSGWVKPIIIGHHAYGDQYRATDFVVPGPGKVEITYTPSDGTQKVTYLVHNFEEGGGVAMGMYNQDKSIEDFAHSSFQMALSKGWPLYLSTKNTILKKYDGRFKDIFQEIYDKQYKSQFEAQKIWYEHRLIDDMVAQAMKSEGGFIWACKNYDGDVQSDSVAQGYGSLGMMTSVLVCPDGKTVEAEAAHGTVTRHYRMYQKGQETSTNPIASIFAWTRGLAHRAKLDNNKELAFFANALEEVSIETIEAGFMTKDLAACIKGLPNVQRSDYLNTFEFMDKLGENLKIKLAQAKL
Pf Dd2 inh = P. falciparum Dd2 growth inhibitors, primary screen, SYBR Green fluorescence, single dose replicates | 72 h; hits give low values | activity change, % at 10 µM | actives 2.3% (n = 94,000) | AID 1159554, 2015; in the data active means activity change below about -80%; inconclusive means no clear call, values can overlap the other calls
T cruzi growth-1 = T. cruzi intracellular proliferation inhibitors, primary screen, cell-based, beta-gal Tulahuen parasites, NIH3T3 host, luminescence; T. cruzi beta-gal in NIH3T3, GalScreen luminescence, 90 h; inhibition, % at 8.34 µM; actives 5.9% (n = 77,000);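 active means mean inhibition above about 93%, with at least 55% of replicates each passing it, limit read from the data, passing the limit was not always enough; inconclusive means only one of those two conditions holds; inactive means neither condition holds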
T cruzi growth-2 = T. cruzi intracellular proliferation inhibitors, confirmation, cell-based, NIH3T3 host, beta-gal parasite, luminescence, cherry-pick | inhibition, % at 8.35 µM | shares compounds with T cruzi growth-1 | T. cruzi beta-gal in NIH3T3, GalScreen luminescence, 90 h | actives 72% (n = 5,600);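 active means mean replicate inhibition above about 95% and at least 55% of replicates individually reaching it, limit read from the data; inconclusive means only one of the two criteria is met; inactive means neither criterion is met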
T cruzi growth-3 = inhibitors of intracellular T. cruzi replication, confirmation, NIH3T3 host cells, beta-gal parasites, cherry-pick, set 2; actives 21% (n = 5,600); inhibition, % at 2.09 µM; shares compounds with T cruzi growth-1; T. cruzi beta-gal in NIH3T3, GalScreen luminescence, 90 h;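 active means mean inhibition above about 95%, with at least 55% of replicates also reaching it, limit read from the data; inconclusive means meets just one of the two conditions; inactive means meets neither condition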;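 further: plate controls were neutral control median for no effect and positive control median for full effect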
3T3 cytotox = cytotoxicity in mouse NIH/3T3 fibroblasts, confirmation, cytotoxicity control for T. cruzi proliferation inhibitor project, cell-based, cherry-pick, single point. shares compounds with T cruzi growth-1. NIH/3T3 viability, CellTiter-Glo ATP luminescence, 90 h. actives 14% (n = 5,600). cytotoxicity (signal decrease), % at 8.35 µM;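 active means mean signal decrease across replicates above about 35% based on untreated-well scatter, with enough replicates individually passing, limit read from the data; inconclusive means no rule stated though some were filed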;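 further: 0% = median of neutral control wells and 100% = median of positive control wells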
3T3 cytotox 2 = NIH/3T3 fibroblast cytotoxicity, confirmation, cytotoxicity control, cell-based, cherry-pick, single point, set 2. actives 56% (n = 5,600). shares compounds with T cruzi growth-1. inhibition, % at 24.9 µM. NIH/3T3 viability, CellTiter-Glo ATP luminescence, 90 h;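 active means mean loss of cell viability signal at or above a set limit, and enough replicates individually reaching it; inconclusive means meets only the mean limit or only the replicate share; inactive means meets neither condition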;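 further: 0% = median of neutral control wells and 100% = median of positive control wells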
* = called active by the depositor; ? = inconclusive; / = no result given.

SMILES | GASC1 inh | IDH1 R132H inh | Pf Dd2 inh | T cruzi growth-1 | T cruzi growth-2 | T cruzi growth-3 | 3T3 cytotox | 3T3 cytotox 2
CN(C)CC(=O)N1[C@H](C(=O)NC2CCCC2)[C@@H](CO)[C@@H]2Cn3c(ccc(-c4ccc(F)cc4)c3=O)[C@@H]21 | -2 | / | 0 | 105* | 88 | 1 | 7 | 14
Nc1nnc(SCC(=O)Nc2ccc(Br)cc2Cl)n1-c1ccccc1 | / | 1 | / | / | / | / | / | /
Cc1ccc(S(=O)(=O)N(C)C[C@H]2Oc3ncc(C#CCC(C)C)cc3C(=O)N([C@H](C)CO)C[C@@H]2C)cc1 | -3 | -4 | -30 | 110* | ? | 52 | 4 | 33*
C[C@@H]1CN([C@H](C)CO)S(=O)(=O)c2ccc(C3=CCCC3)cc2O[C@H]1CN(C)Cc1ccncc1 | -1 | 2 | -65 | 115* | 98* | 104* | 68* | 76*
C[C@@H]1CN([C@@H](C)CO)C(=O)c2cc(NC(=O)c3ccncc3)ccc2O[C@@H](C)CCCCO[C@H]1CN(C)C(=O)Nc1cccc2ccccc12 | -2 | 1 | -80 | 44 | / | / | / | /
CO[C@H](CN(C)C(=O)Nc1ccc(F)cc1)[C@H](C)CN(Cc1ccccc1Cl)[C@H](C)CO | 1 | 0 | -23 | -34 | / | / | / | /
CN(C)C(=O)c1cccc(-c2ccc3c(c2)[C@H]2[C@H](CCN2C(=O)C2CC2)[C@H](CO)N3)c1 | 1 | / | -7 | 99* | 105* | 71 | -19 | -6
O=S(=O)(Cc1noc(-c2ccc(OC(F)(F)F)cc2)n1)Cc1ccco1 | / | 1 | / | / | / | / | / | /
O=C(O)[C@H]1O[C@@H](Oc2cc(O)c3c(=O)c(-c4ccc(O)cc4)coc3c2)[C@H](O)[C@@H](O)[C@@H]1O | / | 0 | / | / | / | / | / | /
O=C(NCCNC(=O)c1cc2ccccc2cc1O)c1cc2ccccc2cc1O | / | 0 | / | / | / | / | / | /
Cc1ccc(S(=O)(=O)N2CC[C@@H]3[C@H]2c2cc(-c4cccc(C#N)c4)ccc2N(C)[C@H]3CO)cc1 | 2 | / | 9 | ? | 104* | 100* | 44* | 42*
CNC[C@H]1Oc2cc(C#Cc3ccccn3)ccc2S(=O)(=O)N([C@H](C)CO)C[C@H]1C | 1 | 0 | -22 | 99* | 109* | 69 | -8 | 29
COc1cccc(NC(=O)CSc2nnc(-c3ccccc3F)n2-c2ccccc2)c1 | / | 0 | / | / | / | / | / | /
CCn1c(SCC(=O)Nc2cccc(F)c2)nnc1-c1ccc(Cl)cc1Cl | / | 0 | / | / | / | / | / | /
C[C@@H](O)C#Cc1ccc([C@H]2[C@@H](CO)N3CCCCN(C(=O)c4ccc(F)cc4)C[C@H]23)cc1 | 2 | / | -30 | 99* | 102* | 15 | -1 | -12
C[C@H](CO)N1C[C@H](C)[C@H](CN(C)Cc2ccc(Cl)c(Cl)c2)Oc2c(NC(=O)Nc3ccc4c(c3)OCO4)cccc2C1=O | 2 | / | -30 | ? | 101* | 90 | 8 | 27*
CC(C)CC#Cc1ccc2c(c1)O[C@H](CN(C)C(=O)C1CCCCC1)[C@H](C)CN([C@H](C)CO)S2(=O)=O | -1 | / | -66 | 111* | 99* | 106* | 63* | 104*
CCCC#Cc1ccc2c(c1)O[C@H](CN(C)C(=O)CC1CC1)[C@H](C)CN([C@H](C)CO)S2(=O)=O | 1 | 2 | -39 | 57 | / | / | / | /
COc1cccc(NC(=O)CSc2nnc(-c3ccncc3)n2-c2ccc(C)cc2)c1 | / | 0 | / | / | / | / | / | /
CCCCCCCCC/C=C/CCCCC(=O)C1C(=O)CCC(O)C1=O (stereo not given) | / | 5 | / | / | / | / | / | /
CCCC#Cc1ccc([C@H]2[C@@H](CO)N3CCCCN(S(=O)(=O)c4ccccc4C)C[C@H]23)cc1 | -2 | / | -73 | 108* | 103* | ? | 52* | 103*
CN1c2ccc(C#Cc3cccnc3)cc2[C@@H]2[C@@H](CCN2C(=O)c2cccc(F)c2)[C@@H]1CO | 20 | / | -36 | 109* | 107* | 45 | 31 | 31*
COc1ccccc1-c1ccc2c(c1)[C@@H]1[C@@H](CCN1C(=O)C1CCOCC1)[C@H](CO)N2 | 0 | / | -23 | 97* | 102* | 72 | -23 | -30
C[C@@H]1CN([C@H](C)CO)C(=O)c2cc(NS(=O)(=O)c3ccc(Cl)cc3)ccc2O[C@@H](C)CCCCO[C@H]1CN(C)C(=O)C1CCCCC1 | 0 | / | -30 | ? | 96* | 61 | 19 | 100*
COc1ccc(S(=O)(=O)N(C)C[C@H]2OCCCC[C@H](C)Oc3ccc(NC(=O)NC4CCCCC4)cc3C(=O)N([C@H](C)CO)C[C@@H]2C)cc1 | 0 | -1 | -64 | 104* | 112* | 7 | 0 | 2
SMILES | GASC1 inh | IDH1 R132H inh | Pf Dd2 inh | T cruzi growth-1 | T cruzi growth-2 | T cruzi growth-3 | 3T3 cytotox | 3T3 cytotox 2
COc1cccc(S(=O)(=O)N[C@@H]2CC[C@@H](CCn3cc(-c4ccccc4OC)nn3)O[C@H]2CO)c1 | 1 | -1 | -48 | -1 | / | / | / | /
C=CCNC(=O)[C@@H]1[C@H]2C(=O)O[C@H](c3ccccc3)[C@H](c3ccccc3)N2[C@H](c2ccc(O)cc2)[C@@]12C(=O)Nc1ccccc12 | / | 0 | / | / | / | / | / | /
C[C@@H]1CCCCO[C@@H](CN(C)CC2CCCCC2)[C@H](C)CN([C@H](C)CO)C(=O)c2cc(NC(=O)c3ccccc3)ccc2O1 | -1 | / | -70 | 117* | 112* | ? | 20 | 105*
N#Cc1cccc(-c2ccc3c(c2)[C@H]2[C@H](CCN2Cc2cncnc2)[C@H](CO)N3)c1 | 0 | / | -53 | 53 | / | / | / | /
CCCNC(=O)N1[C@H](C#N)[C@H](c2ccc(C#Cc3ccc(F)cc3)cc2)[C@@H]1CO | -1 | / | -87* | ? | 101* | 112* | -24 | -1
COc1ccc(S(=O)(=O)N(C)C[C@H]2OCCCC[C@H](C)Oc3ccc(NC(=O)Cc4ccccc4)cc3C(=O)N([C@@H](C)CO)C[C@H]2C)cc1 | 1 | 1 | ? | 102 | / | / | / | /
CCC(=O)N(C)C[C@H]1Oc2cc(C#CCC3CCCC3)ccc2S(=O)(=O)N([C@@H](C)CO)C[C@H]1C | -1 | 0 | -46 | 119* | 98* | 89 | 27 | 105*
CC(=O)c1cccc(NC(=S)NCc2ccccn2)c1 | / | 0 | / | / | / | / | / | /
O=C(NCCN1CCOCC1)c1cc(-n2cnnc2)ccc1Cl | / | 2 | / | / | / | / | / | /
